Data as given in ChEMBL document CHEMBL3853281, “Pregnane-10,2-carbolactones from a Hawaiian Marine Sponge in the Genus Myrmekioderma” (J Nat Prod, 2016).

How the values were obtained:
[1] = molecular target: T1, PXR (NR1I2); CYP3A4 gene expression (Homo sapiens, UniProt O75469); assay: Activation of human PXR expressed in human DPX2 cells assessed as induction of CYP3A4 gene expression at 0.4 uM measured after 24 hrs by luciferase reporter gene assay relative to control; type: cell-based; conditions: DPX2 cells expressing human PXR, read-out: FC
T1 sequence (O75469 whole entry): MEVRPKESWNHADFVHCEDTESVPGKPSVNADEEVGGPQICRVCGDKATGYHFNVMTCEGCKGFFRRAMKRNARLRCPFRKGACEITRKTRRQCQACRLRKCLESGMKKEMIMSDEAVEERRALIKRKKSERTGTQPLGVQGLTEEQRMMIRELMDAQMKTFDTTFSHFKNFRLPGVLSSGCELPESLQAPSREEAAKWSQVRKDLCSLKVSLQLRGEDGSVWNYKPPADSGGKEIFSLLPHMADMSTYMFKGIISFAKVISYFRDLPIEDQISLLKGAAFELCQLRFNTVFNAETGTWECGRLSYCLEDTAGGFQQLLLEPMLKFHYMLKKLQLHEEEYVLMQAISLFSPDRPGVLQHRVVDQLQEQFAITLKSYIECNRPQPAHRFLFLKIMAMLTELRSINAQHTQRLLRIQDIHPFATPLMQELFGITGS
How it was run: (§1)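 DPX2 cells stably carrying human PXR (NR1I2) and a luciferase reporter under two human CYP3A4 promoters. Cells were seeded, treated 24 h later with six compound concentrations in duplicate wells, then incubated 24 h more. Viable cells were counted by a fluorescent cytotoxicity read in the same wells, then luciferase (ONE-Glo) was read. Fold activation is relative to DMSO vehicle-treated cells.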

[2] = molecular target: T2, Nuclear receptor subfamily 1 group I member 2 (Homo sapiens, UniProt O75469); assay: Activation of human PXR expressed in human DPX2 cells assessed as induction of CYP3A4 gene expression at 0.1 uM measured after 24 hrs by luciferase reporter gene assay relative to rifampicin; type: cell-based; conditions: dpx2, 24 h
T2 sequence (O75469 whole entry): T1 sequence (O75469 whole entry)
How it was run: (§2)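 PXR reporter run in stable DPX2 cells expressing human PXR with a luciferase reporter linked to two human CYP3A4 promoters. Compound (six concentrations, duplicate wells) was added 24 h after seeding, with a further 24 h incubation. Viability was read first, then luciferase in the same wells. Rifampicin was the reference at seven concentrations; activation is given as % of rifampicin response, with rifampicin at 10 μM.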

[3] = molecular target: T1, PXR (NR1I2); CYP3A4 gene expression; assay: Activation of human PXR expressed in human DPX2 cells assessed as induction of CYP3A4 gene expression at 0.1 uM measured after 24 hrs by luciferase reporter gene assay relative to control; type: cell-based; conditions: DPX2 cells expressing human PXR, read-out: FC; how it was run: as §1
[4] = molecular target: T1, PXR (NR1I2); CYP3A4 gene expression; assay: Activation of human PXR expressed in human DPX2 cells assessed as induction of CYP3A4 gene expression at 10 uM measured after 24 hrs by luciferase reporter gene assay relative to control; type: cell-based; conditions: DPX2 cells expressing human PXR, read-out: FC; how it was run: as §1
[5] = molecular target: T2, Nuclear receptor subfamily 1 group I member 2; assay: Activation of human PXR expressed in human DPX2 cells assessed as induction of CYP3A4 gene expression at 4 uM measured after 24 hrs by luciferase reporter gene assay relative to rifampicin; type: cell-based; conditions: dpx2, 24 h; how it was run: as §2
[6] = molecular target: T1, PXR (NR1I2); CYP3A4 gene expression; assay: Activation of human PXR expressed in human DPX2 cells assessed as induction of CYP3A4 gene expression at 4 uM measured after 24 hrs by luciferase reporter gene assay relative to control; type: cell-based; conditions: DPX2 cells expressing human PXR, read-out: FC; how it was run: as §1
[7] = molecular target: T1, PXR (NR1I2); CYP3A4 gene expression; assay: Activation of human PXR expressed in human DPX2 cells assessed as induction of CYP3A4 gene expression at 1 uM measured after 24 hrs by luciferase reporter gene assay relative to control; type: cell-based; conditions: DPX2 cells expressing human PXR, read-out: FC; how it was run: as §1
[8] = molecular target: T2, Nuclear receptor subfamily 1 group I member 2; assay: Activation of human PXR expressed in human DPX2 cells assessed as induction of CYP3A4 gene expression at 0.4 uM measured after 24 hrs by luciferase reporter gene assay relative to rifampicin; type: cell-based; conditions: dpx2, 24 h; how it was run: as §2
[9] = molecular target: T2, Nuclear receptor subfamily 1 group I member 2; assay: Activation of human PXR expressed in human DPX2 cells assessed as induction of CYP3A4 gene expression at 40 uM measured after 24 hrs by luciferase reporter gene assay relative to rifampicin; type: cell-based; conditions: dpx2, 24 h; how it was run: as §2
[10] = molecular target: T2, Nuclear receptor subfamily 1 group I member 2; assay: Activation of human PXR expressed in human DPX2 cells assessed as induction of CYP3A4 gene expression at 10 uM measured after 24 hrs by luciferase reporter gene assay relative to rifampicin; type: cell-based; conditions: dpx2, 24 h; how it was run: as §2
[11] = molecular target: T1, PXR (NR1I2); CYP3A4 gene expression; assay: Activation of human PXR expressed in human DPX2 cells assessed as induction of CYP3A4 gene expression at 40 uM measured after 24 hrs by luciferase reporter gene assay relative to control; type: cell-based; conditions: DPX2 cells expressing human PXR, read-out: FC; how it was run: as §1
[12] = molecular target: T2, Nuclear receptor subfamily 1 group I member 2; assay: Activation of human PXR expressed in human DPX2 cells assessed as induction of CYP3A4 gene expression at 1 uM measured after 24 hrs by luciferase reporter gene assay relative to rifampicin; type: cell-based; conditions: dpx2, 24 h; how it was run: as §2
[13] = molecular target: Beta-secretase 1 (Homo sapiens, UniProt P56817); assay: Inhibition of BACE1 (unknown origin) assessed as cleavage of amyloid precursor protein by beta-galactosidase enzyme complementation assay
Sequence of Beta-secretase 1 (P56817 whole entry): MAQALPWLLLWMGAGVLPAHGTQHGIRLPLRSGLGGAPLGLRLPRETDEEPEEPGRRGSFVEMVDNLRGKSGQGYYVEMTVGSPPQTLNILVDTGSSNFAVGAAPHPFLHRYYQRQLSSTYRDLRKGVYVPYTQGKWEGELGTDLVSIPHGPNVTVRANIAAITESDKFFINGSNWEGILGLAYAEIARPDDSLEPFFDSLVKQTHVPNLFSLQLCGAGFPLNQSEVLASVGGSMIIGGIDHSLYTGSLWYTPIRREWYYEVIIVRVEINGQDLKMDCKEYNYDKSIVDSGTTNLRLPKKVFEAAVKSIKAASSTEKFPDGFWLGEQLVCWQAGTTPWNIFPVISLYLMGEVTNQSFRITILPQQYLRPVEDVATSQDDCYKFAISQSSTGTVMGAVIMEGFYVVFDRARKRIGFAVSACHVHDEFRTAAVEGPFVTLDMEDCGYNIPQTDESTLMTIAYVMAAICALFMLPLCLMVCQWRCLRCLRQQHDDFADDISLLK

How did the fold induction at 24 h, 0.4 µM [1] turn out when `C/C=C1\CC[C@H]2[C@@H]3CC=C4[C@@H](O)[C@@H](O)[C@@H]5C[C@]4(C(=O)O5)[C@H]3CC[C@]12C` was run?
Its fold induction at 24 h, 0.4 µM is 1.4.

And the Activity [2]?
The Activity was 3%.

What about the fold induction at 24 h, 0.1 µM [3] of the same molecule?
The fold induction at 24 h, 0.1 µM was 1.3.

And the fold induction at 24 h, 10 µM [4]?
Its fold induction at 24 h, 10 µM is 1.6.

What about the Activity [5] of the same molecule?
The Activity was 2%.

And the fold induction at 24 h, 4 µM [6]?
The fold induction at 24 h, 4 µM was 1.2.

And the fold induction at 24 h, 1 µM [7]?
Its fold induction at 24 h, 1 µM is 1.2.

And the Activity [8]?
Its Activity is 4%.

And the Activity [9]?
The Activity was 28%.

What about the Activity [10] of the same molecule?
The Activity was 6%.

And the fold induction at 24 h, 40 µM [11]?
Its fold induction at 24 h, 40 µM is 3.7.

And the Activity [12]?
The Activity was 2%.

With `CC[C@]1(C)CCC2=C1CC[C@H]1[C@H]2C[C@@H](Cl)C2=C[C@@H](O)[C@@H]3C[C@@]21C(=O)O3` as the molecule, how does the IC50 [13] read?
The IC50 was 82 µM.
